Data from ChEMBL document CHEMBL5724801, “EUbOPEN Chemogenomics Library - Multiplex” (2024).
Where “and” joins values, the source holds several entries; their conditions need not be identical. Identical values can stand only once.

Tested on: U2OS
Test: Multiplex assay against U2OS
Format: toxicity, cell-based
Conditions: human
How it was run: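 With compound added, live cells were imaged on a CQ1 microscope at 37°C and 5% CO2; staining with Hoechst33342, BioTracker Green Microtubule Cytoskeleton Dye, MitoTracker Red and Annexin V Alexa Fluor 680 had been done at seeding. The CellPathfinder machine-learning gating scheme split cells into Hoechst high-intensity objects or normal cells, normal cells into healthy, pyknosed or fragmented nuclei, and pyknosed cells into mitotic or apoptotic. The tubulin, mitochondrial-mass and membrane-permeability phenotypes are per cents of healthy-nucleus cells.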

[1] = 12 h, 1 µM, compound concentration 1 uM
[2] = 12 h, 10 µM, compound concentration 10 uM
[3] = 24 h, 1 µM, compound concentration 1 uM
[4] = 24 h, 10 µM, compound concentration 10 uM
[5] = 48 h, 1 µM, compound concentration 1 uM
[6] = 48 h, 10 µM, compound concentration 10 uM

Q: Which results are given for Cc1c(CC(=O)O)c2cccnc2n1Cc1ccc(S(C)(=O)=O)cc1C(F)(F)F [FEVIPIPRANT]?
A: Population Apoptotic (%) [1]: 80% and 50%; Population Fragmented Nuclei (%) [1]: 25% and 22%; Population Healthy Nuclei (%) [1]: 64% and 72%; Population Hoechst High Intensity Objects (%) [1]: 1%; Population Membrane Permeable-Phenotype (%) [1]: 2% and 8%; Population Mitochondria Different-Phenotype (%) [1]: 2% and 1%; Population Mitotic Cells (%) [1]: 19% and 50%; Population Normal (%) [1]: 98%; Population Pyknosed Nuclei (%) [1]: 9% and 5%; Population Tubulin-Different-Phenotype (%) [1]: 0% and 9%; Total Cell Count [1]: 224 and 118; Population Apoptotic (%) [2]: 90% and 100%; Population Fragmented Nuclei (%) [2]: 27% and 22%; Population Healthy Nuclei (%) [2]: 65% and 73%; Population Hoechst High Intensity Objects (%) [2]: 2% and 0%; Population Membrane Permeable-Phenotype (%) [2]: 3% and 8%; Population Mitochondria Different-Phenotype (%) [2]: 0% and 3%; Population Mitotic Cells (%) [2]: 9% and 0%; Population Normal (%) [2]: 97% and 99%; Population Pyknosed Nuclei (%) [2]: 7% and 3%; Population Tubulin-Different-Phenotype (%) [2]: 1% and 4%; Total Cell Count [2]: 287 and 116; Population Apoptotic (%) [3]: 80% and 66%; Population Fragmented Nuclei (%) [3]: 20% and 17%; Population Healthy Nuclei (%) [3]: 71% and 74%; Population Hoechst High Intensity Objects (%) [3]: 2% and 0%; Population Membrane Permeable-Phenotype (%) [3]: 1% and 9%; Population Mitochondria Different-Phenotype (%) [3]: 3% and 0%; Population Mitotic Cells (%) [3]: 20% and 33%; Population Normal (%) [3]: 97% and 100%; Population Pyknosed Nuclei (%) [3]: 8%; Population Tubulin-Different-Phenotype (%) [3]: 1% and 10%; Total Cell Count [3]: 256 and 145; Population Apoptotic (%) [4]: 96% and 100%; Population Fragmented Nuclei (%) [4]: 20% and 12%; Population Healthy Nuclei (%) [4]: 70% and 78%; Population Hoechst High Intensity Objects (%) [4]: 0% and 1%; Population Membrane Permeable-Phenotype (%) [4]: 5% and 8%; Population Mitochondria Different-Phenotype (%) [4]: 3% and 2%; Population Mitotic Cells (%) [4]: 3% and 0%; Population Normal (%) [4]: 99% and 98%; Population Pyknosed Nuclei (%) [4]: 8%; Population Tubulin-Different-Phenotype (%) [4]: 3%; Total Cell Count [4]: 326 and 119; Population Apoptotic (%) [5]: 65% and 90%; Population Fragmented Nuclei (%) [5]: 18% and 20%; Population Healthy Nuclei (%) [5]: 71% and 67%; Population Hoechst High Intensity Objects (%) [5]: 2%; Population Membrane Permeable-Phenotype (%) [5]: 4% and 8%; Population Mitochondria Different-Phenotype (%) [5]: 3% and 5%; Population Normal (%) [5]: 97%; Population Pyknosed Nuclei (%) [5]: 10% and 12%; Population Tubulin-Different-Phenotype (%) [5]: 2% and 9%; Total Cell Count [5]: 379 and 187; Population Apoptotic (%) [6]: 91% and 100%; Population Fragmented Nuclei (%) [6]: 17% and 15%; Population Healthy Nuclei (%) [6]: 73% and 76%; Population Hoechst High Intensity Objects (%) [6]: 1% and 3%; Population Membrane Permeable-Phenotype (%) [6]: 4% and 5%; Population Mitochondria Different-Phenotype (%) [6]: 3% and 1%; Population Mitotic Cells (%) [6]: 8% and 0%; Population Normal (%) [6]: 98% and 96%; Population Pyknosed Nuclei (%) [6]: 8%; Population Tubulin-Different-Phenotype (%) [6]: 3%; Total Cell Count [6]: 408 and 158

Q: Which results are given for CN1CCN(c2cc(-c3ccccc3)nc(N)n2)CC1?
A: Population Apoptotic (%) [1]: 80% and 62%; Population Fragmented Nuclei (%) [1]: 32% and 17%; Population Healthy Nuclei (%) [1]: 61% and 76%; Population Hoechst High Intensity Objects (%) [1]: 2% and 1%; Population Membrane Permeable-Phenotype (%) [1]: 5% and 7%; Population Mitochondria Different-Phenotype (%) [1]: 2% and 5%; Population Mitotic Cells (%) [1]: 20% and 37%; Population Normal (%) [1]: 97% and 98%; Population Pyknosed Nuclei (%) [1]: 6% and 5%; Population Tubulin-Different-Phenotype (%) [1]: 2% and 11%; Total Cell Count [1]: 235 and 141; Population Apoptotic (%) [2]: 86% and 73%; Population Healthy Nuclei (%) [2]: 63% and 80%; Population Hoechst High Intensity Objects (%) [2]: 0% and 1%; Population Membrane Permeable-Phenotype (%) [2]: 5% and 10%; Population Mitochondria Different-Phenotype (%) [2]: 3%; Population Mitotic Cells (%) [2]: 13% and 26%; Population Normal (%) [2]: 99% and 98%; Population Pyknosed Nuclei (%) [2]: 6% and 10%; Population Tubulin-Different-Phenotype (%) [2]: 3% and 7%; Total Cell Count [2]: 252 and 139; Population Apoptotic (%) [3]: 86% and 80%; Population Fragmented Nuclei (%) [3]: 25% and 21%; Population Healthy Nuclei (%) [3]: 65% and 73%; Population Hoechst High Intensity Objects (%) [3]: 1%; Population Membrane Permeable-Phenotype (%) [3]: 7% and 6%; Population Mitochondria Different-Phenotype (%) [3]: 1%; Population Mitotic Cells (%) [3]: 13% and 20%; Population Normal (%) [3]: 98%; Population Pyknosed Nuclei (%) [3]: 8% and 5%; Population Tubulin-Different-Phenotype (%) [3]: 4% and 9%; Total Cell Count [3]: 278 and 177; Population Apoptotic (%) [4]: 100% and 81%; Population Fragmented Nuclei (%) [4]: 23% and 12%; Population Healthy Nuclei (%) [4]: 69% and 80%; Population Hoechst High Intensity Objects (%) [4]: 1% and 2%; Population Membrane Permeable-Phenotype (%) [4]: 9% and 4%; Population Mitochondria Different-Phenotype (%) [4]: 3% and 4%; Population Mitotic Cells (%) [4]: 0% and 18%; Population Normal (%) [4]: 98% and 97%; Population Pyknosed Nuclei (%) [4]: 6%; Population Tubulin-Different-Phenotype (%) [4]: 7% and 2%; Total Cell Count [4]: 287 and 166; Population Apoptotic (%) [5]: 83% and 69%; Population Fragmented Nuclei (%) [5]: 21% and 19%; Population Healthy Nuclei (%) [5]: 69% and 75%; Population Hoechst High Intensity Objects (%) [5]: 2% and 3%; Population Membrane Permeable-Phenotype (%) [5]: 5%; Population Mitochondria Different-Phenotype (%) [5]: 1% and 2%; Population Mitotic Cells (%) [5]: 16% and 30%; Population Normal (%) [5]: 97% and 96%; Population Pyknosed Nuclei (%) [5]: 9% and 5%; Population Tubulin-Different-Phenotype (%) [5]: 2% and 7%; Total Cell Count [5]: 409 and 267; Population Apoptotic (%) [6]: 100% and 88%; Population Fragmented Nuclei (%) [6]: 19% and 11%; Population Healthy Nuclei (%) [6]: 71% and 78%; Population Hoechst High Intensity Objects (%) [6]: 1%; Population Membrane Permeable-Phenotype (%) [6]: 5% and 2%; Population Mitochondria Different-Phenotype (%) [6]: 3%; Population Mitotic Cells (%) [6]: 0% and 12%; Population Normal (%) [6]: 98%; Population Pyknosed Nuclei (%) [6]: 8% and 10%; Population Tubulin-Different-Phenotype (%) [6]: 6% and 1%; Total Cell Count [6]: 420 and 254

Q: Which results are given for CC(=O)O[C@H]1C(=O)[C@@]2(C)[C@H]([C@H](OC(=O)c3ccccc3)[C@]3(O)C[C@H](OC(=O)[C@H](O)[C@@H](NC(=O)c4ccccc4)c4ccccc4)C(C)=C1C3(C)C)[C@]1(OC(C)=O)CO[C@@H]1C[C@@H]2O [PACLITAXEL]?
A: Population Apoptotic (%) [2]: 64% and 71%; Population Fragmented Nuclei (%) [2]: 28% and 16%; Population Healthy Nuclei (%) [2]: 46% and 60%; Population Hoechst High Intensity Objects (%) [2]: 8% and 3%; Population Membrane Permeable-Phenotype (%) [2]: 23% and 10%; Population Mitochondria Different-Phenotype (%) [2]: 25% and 30%; Population Mitotic Cells (%) [2]: 35% and 28%; Population Normal (%) [2]: 91% and 96%; Population Pyknosed Nuclei (%) [2]: 24% and 23%; Population Tubulin-Different-Phenotype (%) [2]: 16% and 14%; Total Cell Count [2]: 200 and 94; Population Apoptotic (%) [4]: 69% and 58%; Population Fragmented Nuclei (%) [4]: 33% and 25%; Population Healthy Nuclei (%) [4]: 36% and 48%; Population Hoechst High Intensity Objects (%) [4]: 4%; Population Membrane Permeable-Phenotype (%) [4]: 21% and 15%; Population Mitochondria Different-Phenotype (%) [4]: 44% and 34%; Population Mitotic Cells (%) [4]: 30% and 41%; Population Normal (%) [4]: 95%; Population Pyknosed Nuclei (%) [4]: 29% and 26%; Population Tubulin-Different-Phenotype (%) [4]: 13% and 18%; Total Cell Count [4]: 198 and 95; Population Apoptotic (%) [6]: 76% and 70%; Population Fragmented Nuclei (%) [6]: 35% and 27%; Population Healthy Nuclei (%) [6]: 30% and 31%; Population Hoechst High Intensity Objects (%) [6]: 12% and 8%; Population Membrane Permeable-Phenotype (%) [6]: 27% and 14%; Population Mitochondria Different-Phenotype (%) [6]: 29% and 50%; Population Mitotic Cells (%) [6]: 23% and 29%; Population Normal (%) [6]: 87% and 91%; Population Pyknosed Nuclei (%) [6]: 33% and 41%; Population Tubulin-Different-Phenotype (%) [6]: 16% and 25%; Total Cell Count [6]: 203 and 98
